In PMC3074116 (Translational stroke research, 2011):
pEC50, pIC50: −log10 of the molar value.

Tests used:
[1] = system: P-glycoprotein (PgP); experiment: P-glycoprotein binding using the MTT assay with and without cyclosporin A; settings: 50 μM, 24-h exposure, n=7; for % Control (compound+CSA): with CSA; for % Control (compound): without CSA
[2] = system: rabbit embolic stroke model; settings: cited from earlier work
[3] = system: H4IIE cells; experiment: CTox ranking; format: cell-based, rat; settings: generated from TC50 values by proprietary algorithm
[4] = Solubility in culture medium; format: physicochemical; settings: for soluble up to and including: culture medium with 10% bovine serum and 10% calf serum, 37°C
[5] = system: H4IIE cells; settings: for Cell number (cell mass) TC50: 24-h exposure, n=7 replicates
[6] = system: H4IIE cells; settings: 24-h exposure, GST leakage, n=3 replicates
[7] = system: Cytochrome P450 1A1/2
[8] = system: HT22 cells; settings: read-out: EC50 neuroprotection, glutamate (5 mM); cited from earlier work
[9] = system: H4IIE cells; experiment: Intracellular glutathione; format: cell-based, rat; settings: for GSH content TC50: 24-h exposure; for effect on intracellular GSH content: 1–300 μM
[10] = Metabolic stability in rat microsomes; format: in vitro ADME; settings: 1 μM; for metabolic stability (in words): male Sprague–Dawley rat microsomal preparation; for percent of parent remaining: HPLC/MS
Outline: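 Incubated at 1 μM for 30 min at 37°C with pooled liver microsomes from non-induced male Sprague–Dawley rats. Parent loss measured by HPLC-MS on a C18 column at 50°C (water/0.1% formic acid; acetonitrile/0.07% formic acid). Triplicate percent parent remaining; ranked low (100–65%), moderate (65–45%) or high (<45%) metabolism.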

[11] = system: HT22 cells; settings: cited from earlier work
[12] = system: H4IIE cells; settings: 24-h exposure, n=7 replicates
[13] = system: rat cognition assay; settings: 10 mg/kg by gavage; cited from earlier work
[14] = system: H4IIE cells; experiment: Lipid peroxidation measured as 8-isoprostane; format: cell-based, rat; settings: 1–300 μM
[15] = 100 mg/kg single bolus injection

## COc1cc(C=Cc2cc(/C=C/c3ccc(O)c(OC)c3)nn2-c2ccccc2)ccc1O [CNB-001]
[1]
  % Control (compound+CSA): 79.0%
  % Control (compound): 79.9%
[2]; [15]
  acute toxicity: without any signs of acute toxicity
  behavior: significant behavioral improvement
[3]
  CTox value (sustained concentration expected to produce toxicity in a rat 14-day repeat dose study): 42 µM
[4]
  soluble up to and including: ≥ 100 µM
[4]; culture medium, 300 μM
  solubility at 300 μM: not completely soluble
[5]
  Cell number (cell mass) TC50: 88 µM
[6]
  MemTox TC50: 193 µM
[7]; Fig. 2
  concentration with apparent inhibition of EROD activity: above 10 μM
[7]; read-out: EROD activity inhibition IC50, H4IIE cells
  pIC50: ~4.60
[8]
  pEC50: 6.15
[9]
  GSH content TC50: 76 µM
[10]
  metabolic stability (in words): metabolically unstable
[10]; rat microsomes, 30 min at 37°C
  metabolism ranking: high (<45% as high)
  percent of parent remaining: 42%
[11]
  effect on GSH levels in HT22 cells: no effect
[12]
  MTT TC50: 131 µM
[13]
  object recognition index: significantly increased
[14]
  effect on 8-isoprostane (lipid peroxidation): did not have any effect

## CC(C)(C)[N+]([O-])=Cc1ccc(S(=O)(=O)[O-])cc1S(=O)(=O)[O-].[Na+].[Na+] [NXY-059, Disodium 4-[[(1,1,-dimethylethyl)imino]methyl]benzene-1,3-disulfonate N-oxide]
[1]
  % Control (compound+CSA): 93.6%
  % Control (compound): 100.0%
[2]; time following embolization
  maximum therapeutic window: 1 h
[3]
  CTox value (sustained concentration expected to produce toxicity in a rat 14-day repeat dose study): > 300 µM
[4]
  soluble up to and including: ≥ 300 µM
[5]
  Cell number (cell mass) TC50: >300 µM
[6]
  MemTox TC50: >300 µM
[9]
  effect on intracellular GSH content: no effect
  GSH content TC50: > 300 µM
[10]
  metabolic stability (in words): very stable metabolically
[10]; rat microsomes, 30 min at 37°C
  percent of parent remaining: 93%
[14]
  effect on 8-isoprostane (lipid peroxidation): no effect

## CC1=NN(c2ccccc2)C(=O)C1 [Radicut, 3-Methyl-1-phenyl-2-pyrazolin-5-one]
[1]
  % Control (compound+CSA): 94.8%
  % Control (compound): 95.9%
[2]
  time of administration following embolization at which still active: 3 h
[3]
  CTox value (sustained concentration expected to produce toxicity in a rat 14-day repeat dose study): > 300 µM
[4]
  solubility: ≥ 300 µM
[5]
  Cell number (cell mass) TC50: >300 µM
[5]; 300-μM exposure
  decrease in cell proliferation: 30%
[6]
  MemTox TC50: >300 µM
[9]
  effect on intracellular GSH content: no effect
  GSH content TC50: > 300 µM
[10]
  metabolic stability (in words): metabolically unstable
[10]; rat microsomes, 30 min at 37°C
  percent of parent remaining: 28%
[14]
  effect on 8-isoprostane (lipid peroxidation): no effect
